Data: ChEMBL document CHEMBL3286282, “Synthesis and antiproliferative activity of novobiocin analogues as potential hsp90 inhibitors” (Eur J Med Chem, 2014)
Activity calls are given as the source filed them. No cut-off for these calls is given here.

Legend:
[1] = Retardation factor of the compound using CH2Cl2/c-hexane at ratio of 9:1 as solvent system; assay type: physicochemical
[2] = test system: MCF7; test: Antiproliferative activity against ER-positive human MCF7 cells assessed as cell viability at 0.1 mM after 72 hrs by MTT assay; assay type: functional; settings: MCF7, 72 h, read-out: Activity
In short: (§1)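 MCF-7 (ER-positive) cells in DMEM with 2 mM L-glutamine, penicillin/streptomycin and 10% charcoal-treated FCS, seeded at 2500-5000 cells/well. Drugs added 24 h later in serial dilutions from 10 mM DMSO stocks, then exposed 72 h. MTT (500 µg/mL) for 3 h at 37 °C, formazan dissolved in DMSO, A570 read minus A650. Sextuplicates, three experiments.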

[3] = test system: RPMI-8226; test: Growth inhibition of human RPMI8226 cells after 72 hrs by MTS assay; assay type: functional; settings: RPMI-8226, 72 h
In short: (§2)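 Myeloma RPMI 8226 and LP-1 cells and prostate PC-3 cells, grown in RPMI 1640 with 2 mM L-glutamine and 10% heat-inactivated FBS, seeded at 2500-5000 cells/well. Drug dilutions added after 24 h. After 72 h, MTS reagent added and A492 read 2 or 3 h later. Run in triplicate, with each experiment done at least twice. GI50 taken relative to vehicle-treated cells.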

[4] = test system: LP-1; test: Growth inhibition of human LP-1 cells after 72 hrs by MTS assay; assay type: functional; settings: LP-1, 72 h; in short: as §2
[5] = test system: PC-3; test: Growth inhibition of human PC3 cells after 72 hrs by MTS assay; assay type: functional; settings: PC-3, 72 h; in short: as §2
[6] = test system: MCF7; test: Cell cycle arrest in human MCF7 cells assessed as accumulation at subG1 phase at 100 uM after 48 hrs by flow cytometry (reference value: 5%); assay type: functional
In short: (§3)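 MCF-7 cells at 1.3 x 10^5 cells/mL exposed to 100 µM for 48 or 72 h, with DMSO control. Cells fixed in PBS/ethanol (30/70), then 10^4 cells incubated 30 min in PBS/0.2% Triton X-100/1 mM EDTA with propidium iodide (50 µg/mL) and RNase (0.5 mg/mL). Flow cytometry gave % cells per phase, with sub-G1 counted as apoptotic. Mean of two independent experiments.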

[7] = test system: MCF7; test: Cell cycle arrest in human MCF7 cells assessed as accumulation at subG1 phase at 100 uM after 72 hrs by flow cytometry (reference value: 9.5%); assay type: functional; in short: as §3
[8] = test system: MCF7; test: Cell cycle arrest in human MCF7 cells assessed as accumulation at G0/G1 phase at 100 uM after 48 hrs by flow cytometry (reference value: 87%); assay type: functional; in short: as §3
[9] = test system: MCF7; test: Cell cycle arrest in human MCF7 cells assessed as accumulation at G0/G1 phase at 100 uM after 72 hrs by flow cytometry (reference value: 60.5%); assay type: functional; in short: as §3
[10] = test system: MCF7; test: Cell cycle arrest in human MCF7 cells assessed as accumulation at S phase at 100 uM after 48 hrs by flow cytometry (reference value: 6%); assay type: functional; in short: as §3
[11] = test system: MCF7; test: Cell cycle arrest in human MCF7 cells assessed as accumulation at S phase at 100 uM after 72 hrs by flow cytometry (reference value: 20.5%); assay type: functional; in short: as §3
[12] = test system: MCF7; test: Cell cycle arrest in human MCF7 cells assessed as accumulation at G2/M phase at 100 uM after 48 hrs by flow cytometry (reference value: 7%); assay type: functional; in short: as §3
[13] = test system: MCF7; test: Cell cycle arrest in human MCF7 cells assessed as accumulation at G2/M phase at 100 uM after 72 hrs by flow cytometry (reference value: 19%); assay type: functional; in short: as §3
[14] = test system: MCF7; test: Antiproliferative activity against human MCF7 cells assessed as inhibition of cell proliferation; assay type: functional, cell-based
[15] = test system: MDA-MB-231; test: Antiproliferative activity against human MDA-MB-231 cells assessed as inhibition of cell proliferation; assay type: functional, cell-based
[16] = test system: Caco-2; test: Antiproliferative activity against human Caco2 cells assessed as inhibition of cell proliferation; assay type: functional, cell-based
[17] = test system: IGROV-1; test: Antiproliferative activity against human IGROV1 cells assessed as inhibition of cell proliferation; assay type: functional, cell-based
[18] = test system: Ishikawa; test: Antiproliferative activity against human Ishikawa cells assessed as inhibition of cell proliferation; assay type: functional, cell-based
[19] = test system: MCF7; test: Growth inhibition of ER-positive human MCF7 cells after 72 hrs by MTT assay; assay type: functional; settings: MCF7, 72 h; in short: as §1
[20] = test system: MDA-MB-231; test: Growth inhibition of ER-negative human MDA-MB-231 cells after 72 hrs by MTT assay; assay type: functional; settings: MDA-MB-231, 72 h
In short: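 ER-negative MDA-MB-231 cells and tamoxifen- or Faslodex-resistant MCF-7 cells, grown in DMEM with 10% charcoal-treated FCS and seeded at 2500-5000 cells/well. Drug serial dilutions added after 24 h from 10 mM DMSO stocks. After 72 h, MTT at 500 µg/mL for 3 h at 37 °C, then A570 read minus A650.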

[21] = Retardation factor of the compound using CH2Cl2/MeOH at ratio of 95:5 as solvent system; assay type: physicochemical
[22] = Retardation factor of the compound using CH2Cl2/MeOH at ratio of 9:1 as solvent system; assay type: physicochemical
[23] = biological target: Heat shock protein HSP 90-beta (Homo sapiens) (UniProt P08238); test: Inhibition of HSP90 in human MCF7 cells assessed as ER-alpha degradation at 100 uM after 24 hrs by western blot analysis; assay type: cell-based
In short: (§4)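 MCF-7 cells grown to 50% confluence, exposed to 100 µM for 24 h with or without MG132 (5 µM). Lysed in Tris-HCl pH 7.5/NaCl/EGTA/Triton X-100 buffer with phosphatase and protease inhibitors. 20 µg protein run on SDS-PAGE. ERα probed with D12 monoclonal antibody (1 µg/mL, overnight 4 °C), detected by biotin/avidin-peroxidase. Nonspecific band used as loading control; DMSO as vehicle.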

[24] = biological target: Heat shock protein HSP 90-beta (Homo sapiens) (UniProt P08238); test: Inhibition of HSP90 in human MCF7 cells assessed as ER-alpha degradation at 100 uM after 24 hrs by western blot analysis in presence of proteasome inhibitor MG132; assay type: cell-based; in short: as §4
[25] = Retardation factor of the compound using CH2Cl2/AcOEt at ratio of 95:5 as solvent system; assay type: physicochemical
[26] = Retardation factor of the compound using CH2Cl2 as solvent system; assay type: physicochemical
[27] = Retardation factor of the compound using Et2O as solvent system; assay type: physicochemical

Chain of Heat shock protein HSP 90-beta (Homo sapiens) (P08238 whole entry): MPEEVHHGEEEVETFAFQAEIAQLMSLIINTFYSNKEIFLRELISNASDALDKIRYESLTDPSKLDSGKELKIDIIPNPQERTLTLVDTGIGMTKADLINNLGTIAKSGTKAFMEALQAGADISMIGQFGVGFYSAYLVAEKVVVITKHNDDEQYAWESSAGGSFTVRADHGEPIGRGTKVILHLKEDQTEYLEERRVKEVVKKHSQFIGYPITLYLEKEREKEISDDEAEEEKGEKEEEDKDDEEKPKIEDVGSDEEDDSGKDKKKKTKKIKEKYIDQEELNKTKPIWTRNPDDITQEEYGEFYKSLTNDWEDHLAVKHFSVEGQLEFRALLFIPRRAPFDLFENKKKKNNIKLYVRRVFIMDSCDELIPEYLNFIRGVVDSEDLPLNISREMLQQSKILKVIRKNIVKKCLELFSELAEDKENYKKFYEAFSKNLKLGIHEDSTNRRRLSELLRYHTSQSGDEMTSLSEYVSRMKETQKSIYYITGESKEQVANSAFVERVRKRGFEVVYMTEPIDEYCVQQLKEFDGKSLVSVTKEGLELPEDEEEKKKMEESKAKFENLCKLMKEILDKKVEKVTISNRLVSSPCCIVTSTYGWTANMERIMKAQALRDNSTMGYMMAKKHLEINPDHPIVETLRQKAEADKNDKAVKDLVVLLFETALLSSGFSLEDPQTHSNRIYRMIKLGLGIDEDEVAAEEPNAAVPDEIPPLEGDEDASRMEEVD

With `COc1c(C#Cc2ccccc2)cc2c(OS(=O)(=O)c3ccc(C)cc3)c(NC(=O)c3ccc4c(c3)CCC(C)(C)O4)c(=O)oc2c1C` the Rf [1] was 0.1 and the viability at 100 µM [2] was 90%.
In the case of `COc1ccc(C(=O)Nc2cc3cc(Br)ccc3n(C)c2=O)cc1`, the GI50 [3] is reported as 5 µM, the GI50 [4] is reported as 6.2 µM and the GI50 [5] is reported as 10 µM. For the same compound, the Activity [6] was 29.5%, the Activity [7] was 47% and the Activity [8] was 34.81%. It also gave an Activity [9] of 40.43%, an Activity [10] of 17.14% and an Activity [11] of 18.09%. It also gave an Activity [12] of 48%, an Activity [13] of 41.5% and an IC50 [14] of 7 µM. It also gave an IC50 [15] of 2 µM, an IC50 [16] of 8 µM and an IC50 [17] of 5 µM. The IC50 [18] was 2 µM, the viability at 100 µM [2] was 10% and the GI50 [19] was 7 µM. The GI50 [20] was 2 µM.
With `Cc1c(O)ccc2c(NCCN3CCOCC3)c(NC(=O)c3ccc4c(c3)CCC(C)(C)O4)c(=O)oc12` the Rf [21] was 0.2 and the viability at 100 µM [2] was 87%.
`COc1c(C#CCN(C)C)cc2c(OS(=O)(=O)c3ccc(C)cc3)c(NC(=O)c3ccc4c(c3)CCC(C)(C)O4)c(=O)oc2c1C` gave a Rf [22] of 0.22 and a viability at 100 µM [2] of 96%.
In the case of `Cc1ccc(S(=O)(=O)Oc2c(NC(=O)c3ccc4c(c3)CCC(C)(C)O4)c(=O)oc3c(C)c(O)ccc23)cc1`, the “ER-alpha degradation (active/inactive)” value [23] is reported as “Active” and the inhibition [24] is reported as “inactive”.
With `CO[C@@H]1[C@@H](OC(N)=O)[C@@H](O)[C@H](Oc2ccc3c(O)c(NC(=O)c4ccc(O)c(CC=C(C)C)c4)c(=O)oc3c2C)OC1(C)C` [NOVOBIOCIN] the GI50 [19] was 260 µM.
Compound `COc1cc(C#Cc2cc3c(OS(=O)(=O)c4ccc(C)cc4)c(NC(=O)c4ccc5c(c4)CCC(C)(C)O5)c(=O)oc3c(C)c2OC)cc(OC)c1OC` has a Rf [25] of 0.48 and a viability at 100 µM [2] of 92%.
In the case of `COc1ccc(-c2cc3c(OS(=O)(=O)c4ccc(C)cc4)c(NC(=O)c4ccc5c(c4)CCC(C)(C)O5)c(=O)oc3c(C)c2OC)cc1`, the Rf [26] is reported as 0.27 and the viability at 100 µM [2] is reported as 89%.
With `Cc1c(O)ccc2c(OS(=O)(=O)c3ccc4ccccc4c3)c(NC(=O)c3ccc4c(c3)CCC(C)(C)O4)c(=O)oc12` the “ER-alpha degradation (active/inactive)” value [23] was “Active”, the Rf [27] was 0.3 and the viability at 100 µM [2] was 33%. For the same compound, the GI50 [19] was 67 µM.
